Data from ChEMBL document CHEMBL1926520, “13,13-Dimethyl-des-C,D analogues of (20S)-1α,25-dihydroxy-2-methylene-19-norvitamin D₃ (2MD): total synthesis, docking to the VDR, and biological evaluation” (Bioorg Med Chem, 2011).

What was measured:
[1] = tested on: Rattus norvegicus; experiment: Calcium transport in vitamin-D deficient weanling rat intestine assessed as intestinal calcium level at 2.1 ug/kg, ip administered daily for 7 consecutive days measured 24 hrs after last dose; type: functional
How it was run: (§1)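 Vitamin D-deficient rats were kept on a low-calcium diet and dosed ip daily for 7 consecutive days in the last week, in 0.1 ml propylene glycol/ethanol (95:5), with vehicle-only controls. Measurements were taken 24 h after the final dose. Intestinal calcium transport was expressed as the rise in serosal/mucosal (S/M) ratio over vehicle, average ± SEM, with 5–6 rats per group.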

[2] = molecular target: T1, Vitamin D3 receptor (Rattus norvegicus, UniProt P13053); experiment: Agonist activity at rat VDR in ROS 17/2.8 cells transfected with Cyp24a1 reporter plasmid assessed as increase in Cyp24a1 transcription after 16 hrs by luciferase reporter gene assay; type: functional, cell-based
T1 sequence (P13053 whole entry): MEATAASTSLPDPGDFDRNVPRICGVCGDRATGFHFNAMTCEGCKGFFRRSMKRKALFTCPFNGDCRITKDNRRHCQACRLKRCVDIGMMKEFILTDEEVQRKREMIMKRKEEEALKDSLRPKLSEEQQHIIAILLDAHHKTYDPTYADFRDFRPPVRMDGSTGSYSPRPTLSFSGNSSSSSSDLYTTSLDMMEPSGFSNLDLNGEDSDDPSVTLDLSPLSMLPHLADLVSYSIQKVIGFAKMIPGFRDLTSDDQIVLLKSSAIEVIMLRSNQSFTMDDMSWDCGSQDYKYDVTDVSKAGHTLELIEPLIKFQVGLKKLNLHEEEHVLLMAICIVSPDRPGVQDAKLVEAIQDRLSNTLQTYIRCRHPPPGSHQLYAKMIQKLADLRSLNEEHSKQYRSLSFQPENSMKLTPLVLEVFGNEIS
How it was run: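 ROS 17/2.8 osteosarcoma (bone) cells stably carrying a Cyp24a1 promoter–luciferase reporter were given a range of doses. Cells were harvested 16 h after dosing and luciferase was read on a luminometer. Duplicates were run on two–three separate occasions.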

[3] = tested on: Rattus norvegicus; experiment: Calcium transport in vitamin-D deficient weanling rat intestine assessed as intestinal calcium level at 97 ug/kg, ip administered daily for 7 consecutive days measured 24 hrs after last dose; type: functional; how it was run: as §1
[4] = tested on: Rattus norvegicus; experiment: Calcium mobilization in vitamin-D deficient weanling rat bone assessed as increase in serum calcium level at 6.5 ug/kg, ip administered daily for 7 consecutive days measured 24 hrs after last dose relative to vehicle treated control; type: functional
How it was run: (§2)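 Vitamin D-deficient rats were kept on a low-calcium diet and in the final week dosed ip once daily for 7 consecutive days in 0.1 ml propylene glycol/ethanol (95:5). Controls received vehicle only. Serum Ca (mg/dL) was measured 24 h after the last dose and reported as the increase over vehicle-treated rats, average ± SEM, with 5–6 rats per group.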

[5] = tested on: HL-60; experiment: Induction of human HL60 cell differentiation after 4 days by nitro blue tetrazolium reduction assay relative to 1alpha,25(OH)2D3; type: functional
How it was run: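 HL-60 cells were grown in RPMI-1640 with 10% FBS at 37 °C and 5% CO2, plated at 1.2×10^5 cells/plate, and treated in duplicate 18 h later (ethanol <0.2% final). After 4 days, NBT reduction was scored by counting formazan-positive cells among 200. […] The experiment was repeated 2–3 times.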

[6] = tested on: Rattus norvegicus; experiment: Calcium mobilization in vitamin-D deficient weanling rat bone assessed as increase in serum calcium level at 2.1 ug/kg, ip administered daily for 7 consecutive days measured 24 hrs after last dose relative to vehicle treated control; type: functional; how it was run: as §2
[7] = tested on: Rattus norvegicus; experiment: Calcium transport in vitamin-D deficient weanling rat intestine assessed as intestinal calcium level at 19 ug/kg, ip administered daily for 7 consecutive days measured 24 hrs after last dose; type: functional; how it was run: as §1
[8] = tested on: Rattus norvegicus; experiment: Calcium mobilization in vitamin-D deficient weanling rat bone assessed as increase in serum calcium level at 19 ug/kg, ip administered daily for 7 consecutive days measured 24 hrs after last dose relative to vehicle treated control; type: functional; how it was run: as §2
[9] = tested on: Rattus norvegicus; experiment: Calcium transport in vitamin-D deficient weanling rat intestine assessed as intestinal calcium level at 6.5 ug/kg, ip administered daily for 7 consecutive days measured 24 hrs after last dose; type: functional; how it was run: as §1
[10] = tested on: Rattus norvegicus; experiment: Calcium mobilization in vitamin-D deficient weanling rat bone assessed as increase in serum calcium level at 97 ug/kg, ip administered daily for 7 consecutive days measured 24 hrs after last dose relative to vehicle treated control; type: functional; how it was run: as §2
[11] = tested on: HL-60; experiment: Induction of human HL60 cell differentiation after 4 days by nitro blue tetrazolium reduction assay; type: functional, cell-based; details: HL-60, 96 h
[12] = molecular target: T1, Vitamin D3 receptor; experiment: Displacement of [3H]-1alpha,25(OH)2D3 from recombinant rat VDR by scintillation counting
How it was run: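 It was incubated overnight on ice with 1 nM final [3H]-1α,25(OH)2D3 plus unlabeled ligand in ethanol (<10% final). Bound ligand was collected on hydroxylapatite, washed and counted by scintillation. […] Duplicates were run on two–three occasions.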

[13] = tested on: Rattus norvegicus; experiment: Calcium mobilization in vitamin-D deficient weanling rat bone assessed as increase in serum calcium level at 22.8 ug/kg, ip administered daily for 7 consecutive days measured 24 hrs after last dose relative to vehicle treated control; type: functional; how it was run: as §2
[14] = tested on: Rattus norvegicus; experiment: Calcium mobilization in vitamin-D deficient weanling rat bone assessed as increase in serum calcium level at 1.9 ug/kg, ip administered daily for 7 consecutive days measured 24 hrs after last dose relative to vehicle treated control; type: functional; how it was run: as §2
[15] = tested on: Rattus norvegicus; experiment: Calcium mobilization in vitamin-D deficient weanling rat bone assessed as increase in serum calcium level at 5.7 ug/kg, ip administered daily for 7 consecutive days measured 24 hrs after last dose relative to vehicle treated control; type: functional; how it was run: as §2
[16] = tested on: Rattus norvegicus; experiment: Calcium mobilization in vitamin-D deficient weanling rat bone assessed as increase in serum calcium level at 0.7 ug/kg, ip administered daily for 7 consecutive days measured 24 hrs after last dose relative to vehicle treated control; type: functional; how it was run: as §2
[17] = tested on: Rattus norvegicus; experiment: Calcium transport in vitamin-D deficient weanling rat intestine assessed as intestinal calcium level at 0.7 ug/kg, ip administered daily for 7 consecutive days measured 24 hrs after last dose; type: functional; how it was run: as §1
[18] = tested on: Rattus norvegicus; experiment: Calcium transport in vitamin-D deficient weanling rat intestine assessed as intestinal calcium level at 0.2 ug/kg, ip administered daily for 7 consecutive days measured 24 hrs after last dose; type: functional; how it was run: as §1
[19] = tested on: Rattus norvegicus; experiment: Calcium mobilization in vitamin-D deficient weanling rat bone assessed as increase in serum calcium level at 0.2 ug/kg, ip administered daily for 7 consecutive days measured 24 hrs after last dose relative to vehicle treated control; type: functional; how it was run: as §2

## C=C1[C@H](O)CC(=C/C=C/CC(C)(C)C[C@@H](C)CCCC(C)(C)O)C[C@H]1O
[1]
  Activity: 0 mg/dL
[2]
  EC50: 2 nM
[3]
  Activity: 2.6 mg/dL
[4]
  Activity: 0.6 mg/dL
[5]
  Ratio EC50: 2
[6]
  Activity: 0.2 mg/dL
[7]
  Activity: 1 mg/dL
[8]
  Activity: 0.4 mg/dL
[9]
  Activity: 0.4 mg/dL
[10]
  Activity: 0.3 mg/dL
[11]
  EC50: 6 nM
[12]
  Ki: 2 nM

## C=C1[C@H](O)CC(=C/C=C\CC(C)(C)C[C@@H](C)CCCC(C)(C)O)C[C@H]1O
[2]
  EC50: 30 nM
[4]
  Activity: 0.2 mg/dL
[9]
  Activity: 0.1 mg/dL
[12]
  Ki: 10 nM

## C=C1[C@H](O)CC(=C/C=C/CCC[C@@H](C)CCCC(C)(C)O)C[C@H]1O
[13]
  Activity: 0.2 mg/dL
[5]
  Ratio EC50: 100
[14]
  Activity: -0.2 mg/dL
[15]
  Activity: 0.1 mg/dL

## C=C1/C(=C\C=C2/CCC[C@]3(C)[C@@H]([C@H](C)CCCC(C)(C)O)CC[C@@H]23)C[C@@H](O)C[C@@H]1O [CALCITRIOL]
[1]
  Activity: 4.2 mg/dL
[16]
  Activity: 1.3 mg/dL
[6]
  Activity: 1.9 mg/dL
[17]
  Activity: 2.8 mg/dL
[7]
  Activity: 5.9 mg/dL
[18]
  Activity: 4.2 mg/dL
[8]
  Activity: 3.9 mg/dL
[19]
  Activity: 0.5 mg/dL
